Compound activity from PubChem BioAssay.
A selection: hits, their analogues and other compounds. The true share with any hit is near 2.8%.
CAL PDZ FP-1 – inhibitors of human CAL PDZ peptide binding | purified CAL PDZ, TMR-peptide fluorescence polarization, 1 h | Q9HD26 | 0.02% of 330,000 active | inhibition, % at 20 µM | AID 504414;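 active means highest replicate inhibition of at least 40%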
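Test system: purified CerCALP PDZ construct; Compound dosing: one concentration, 20 µM compound; Also added: TMR-labelled reporter peptide T*-PRC34 bound in PDZ groove; Read-out: inhibition from polarization loss; Controls: unlabelled peptide and DMSO controls; Signal: FP readout, S and P plane fluorescence; Incubation: 1 h at RT.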
SR-BI DiI inh – mouse SR-BI HDL lipid transfer inhibition; ldlA[mSR-BI] CHO cells, DiI-HDL uptake fluorescence, 3 h; inhibition, % at 12.5 µM; 0.96% of 320,000 active;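 active means mean replicate inhibition of at least 70% and a set share of replicates each scoring 70 or more; inconclusive means meets just one of the two criteria; inactive means fails both criteria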
SR-BI uptake up – SR-BI HDL lipid transfer activation; CHO ldlA[mSR-BI] cells, DiI-HDL uptake fluorescence, 3 h; 100 = double the neutral-control signal; activation, % at 12.5 µM; 0.096% of 320,000 active;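 active means mean replicate activation of at least 60% and every replicate at or above 60%; inconclusive means mean or all-replicate condition met, but not both; inactive means mean below 60% and not all replicates reaching 60%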
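Material – SR-BI-overexpressing, LDLR-lacking CHO cells · Medium – BSA-supplemented, HEPES-buffered Ham's F12, pH 7.4 · Doses – single concentration · Times – compound with DiI-HDL co-incubation, 3 h at 37 °C · Measured by – bottom-read fluorescence, 550/595 nm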
dFosB act-1 – mouse delta FosB homodimer activation; P13346; purified delta FosB, TAMRA-CDK5 oligo fluorescence polarization; percent of positive-control signal above neutral wells; activation, % at 25 µM; 0.99% of 340,000 active; AID 493131;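 active means mean activation above about 17%, with every replicate also reaching it, limit read from the data, passing the limit was not always enough; inconclusive means only one of the two conditions met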
Target sequence (P13346 whole entry, looked up): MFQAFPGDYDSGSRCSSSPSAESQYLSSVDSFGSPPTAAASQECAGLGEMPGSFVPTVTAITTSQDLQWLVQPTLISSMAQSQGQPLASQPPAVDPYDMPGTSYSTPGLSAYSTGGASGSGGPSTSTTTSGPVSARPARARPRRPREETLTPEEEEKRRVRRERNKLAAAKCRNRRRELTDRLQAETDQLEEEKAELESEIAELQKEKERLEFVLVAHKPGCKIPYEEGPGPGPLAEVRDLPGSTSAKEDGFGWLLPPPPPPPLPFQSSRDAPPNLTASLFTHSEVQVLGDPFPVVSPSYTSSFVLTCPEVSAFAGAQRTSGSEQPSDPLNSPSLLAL
CAL PDZ FP-2 – inhibitors of human CAL PDZ peptide binding. Q9HD26. purified CAL PDZ, TMR-peptide fluorescence polarization, 1 h. inhibition, % at 24.9 µM. 0.92% of 300,000 active. AID 602252;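 active means mean inhibition of at least 30% with at least half of replicates also reaching 30%; inconclusive means no clear call, values can overlap the other calls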
dFosB act-2 – delta FosB (mouse) homodimer activation; shares compounds with dFosB act-1; purified delta FosB, TAMRA-CDK5 oligo fluorescence polarization; normalised: neutral wells 0, positive control 100; activation, % at 24.9 µM; 2,400 tested, under 10 active; AID 588690;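 active means highest replicate activation at or above 34% and every replicate reaching that threshold; inconclusive means meets only one of the two criteria; inactive means meets neither criterion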;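 further: higher polarization means more probe DNA bound by delta FosB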
Of the large screens only hits and unclear results are named; the others gave an inactive call (follow-up assays come after a bar, where shown).

O=c1[nH]c(/C(Cl)=C/c2cc(Cl)ccc2O)nc2cc(Cl)ccc12	dFosB act-1 31 (no result: CAL PDZ FP-2) | dFosB act-2 inactive
COc1ccc(NC(=O)c2cc(-c3ccco3)nc3ccccc23)cc1	none
COc1ccc(C(=O)Nc2ccccc2-c2nnn(CC(N)=O)n2)cc1	dFosB act-1 44 (no result: SR-BI DiI inh, SR-BI uptake up) | dFosB act-2 inactive
COc1ccc2oc(C(=O)NCc3cc(OC)c(OC)cc3OC)c(C)c2c1	none
CC(=O)Nc1ccc(NC(=O)CSc2nc3c([nH]c4ccccc43)c(=O)n2-c2ccccc2F)cc1	dFosB act-1 22 | dFosB act-2 inactive
COc1ccc(NC(=O)Nc2ccc(N3CCOCC3)c3nonc23)c(OC)c1	dFosB act-1 26 (no result: CAL PDZ FP-2) | dFosB act-2 inactive
Cc1nc2ccccc2c2oc(C(=O)Nc3ccc(C(C)C)cc3)cc12	none
c1ccc(Nc2nc(NCC3CCCO3)c3ccccc3n2)cc1 (stereo not drawn)	none
Cc1nc(-c2ccc(NC(=O)c3ccc(Br)o3)cc2)cs1	dFosB act-1 26 (no result: CAL PDZ FP-2) | dFosB act-2 inactive
CN(C)CCN(C(=O)c1ccc2ccccc2c1)c1nc2c(F)cc(F)cc2s1	dFosB act-1 35.7 | dFosB act-2 inactive
CC(=O)NC12CC3CC(C1)CC(C(=O)N1CCN(S(=O)(=O)c4cccc([N+](=O)[O-])c4)CC1)(C3)C2	none
COc1ccc(/C=C(\C#N)C(=O)OCC(=O)NCc2ccccc2OC)cc1	dFosB act-1 30.5 | dFosB act-2 inactive
CC[C@H](C)[C@@H]1NC(=O)c2cc([N+](=O)[O-])cc(F)c2NCCCC[C@@H](C(N)=O)NC(=O)[C@H](CCCCN)NC1=O	dFosB act-1 21 | dFosB act-2 inactive
COc1ccc(/C=C/c2nc(-c3ccccc3)cc(=O)[nH]2)cc1	none (no result: SR-BI DiI inh, SR-BI uptake up)
CCOC(=O)/C=C/C(=O)Nc1ccc(S(=O)(=O)Nc2c(C)cc(C)cc2C)cc1	dFosB act-1 19.9 | dFosB act-2 inactive
Cc1ccc(C)c(Cn2c(=O)n(-c3ccc(CC(=O)NCc4ccco4)cc3)c(=O)c3sccc32)c1	dFosB act-1 30 | dFosB act-2 inactive
Cc1cnc(C(=O)OCC(=O)Nc2cccc(S(=O)(=O)N3CCOCC3)c2)cn1	none (no result: CAL PDZ FP-2)
COc1cccc(C2c3c(oc4cc(C)c(C)cc4c3=O)C(=O)N2CCCN(C)C)c1 (stereo not drawn)	dFosB act-1 38 (no result: CAL PDZ FP-2) | dFosB act-2 inactive
CC(C)CCC(CCN1CCOCC1)c1ccc2c(c1)OCO2 (stereo not drawn)	none
O=C(Cn1c(=O)n(CCC(=O)N2CCCCC2)c(=O)c2sccc21)NCc1ccccc1	none
CC(=O)Nc1ccc(S(=O)(=O)NCCC(=O)Nc2cccc(Cl)c2)cc1	none (no result: SR-BI DiI inh, SR-BI uptake up)
CCCCn1c(C23CC4CC(CC(C4)C2)C3)n[nH]c1=S	none
Cc1ccc(-c2csc(/C=C3\SC(C)C(=O)N3CC(=O)Nc3ccccc3F)n2)cc1 (stereo not drawn)	dFosB act-1 18.0 (no result: SR-BI DiI inh, SR-BI uptake up) | dFosB act-2 inactive
O=C1COc2ccc(C(=O)COC(=O)/C=C/c3cccc(F)c3)cc2N1	dFosB act-1 80 | dFosB act-2 inactive
COc1ccc(C2=Nc3ccccc3C2(O)CCN2C(=O)c3ccccc3C2=O)cc1 (stereo not drawn)	none
O=C(O)c1nn(-c2ccccc2)nc1-c1nn(-c2ccccc2)nc1C(=O)O	none
CCOC(=O)CNC(=O)COc1coc(CN2CCN(c3ccc(F)cc3)CC2)cc1=O	none
O=C(CCSc1nc(-c2ccc3c(c2)OCO3)cc(C(F)(F)F)n1)NCc1ccccc1	SR-BI DiI inh inconclusive
Cc1cc(C(=O)N/N=C/c2ccc(-c3cccc([N+](=O)[O-])c3)o2)n[nH]1	dFosB act-1 33.2 | dFosB act-2 inactive
O=C(COc1c(Br)cc(Br)cc1Br)N/N=C/c1ccco1	dFosB act-1 31 (no result: CAL PDZ FP-2) | dFosB act-2 inactive
Cc1ccc(C(=O)COC(=O)[C@@H](NC(=O)c2ccco2)C(C)C)s1	none
CC(=O)Nc1scc(C)c1-c1nc2ccccc2s1	none
Cc1cc(N2CCN(C)CC2)nc2ccc(NC(=S)N3CCN(c4cccc(Cl)c4)CC3)cc12	dFosB act-1 51 | dFosB act-2 inactive
COc1ccc(NC(=O)CS(=O)c2cccc(Cl)c2)cc1 (stereo not drawn)	none
CNc1c(NS(=O)(=O)c2ccc(Br)cc2)c(=O)oc2ccccc12	dFosB act-1 99 (no result: SR-BI DiI inh, SR-BI uptake up) | dFosB act-2 inactive
Cc1cc(N2CCN(C)CC2)nc2ccc(NC(=S)N3CCN(c4ccc(Cl)cc4)CC3)cc12	none (no result: SR-BI DiI inh, SR-BI uptake up)
CC(C(=O)N1CCN(Cc2ccccc2)CC1)c1ccc([N+](=O)[O-])cc1 (stereo not drawn)	none
Cc1cc(C)c(C(=O)COC(=O)c2c(C)noc2C)cc1C	none
CCOc1cc(C(=O)Nc2cc(F)ccc2C)ccc1OCC(=O)N1CCOCC1	none
COc1ccc(-c2nc3ccccc3o2)cc1NC(=O)c1ccc(Br)o1	dFosB act-1 73.0 | dFosB act-2 inactive
CC(C)=C1CCC(C)CC1=NNC(N)=S (stereo not drawn)	none
COCCCNC(=O)Cn1nnc(-c2ccc(NC(=O)c3ccc(F)cc3)cc2)n1	dFosB act-1 35.5 | dFosB act-2 inactive
Cc1cnc(NC(=O)c2ccc(-c3ccc([N+](=O)[O-])cc3)o2)s1	dFosB act-1 59.9 | dFosB act-2 inactive
CCCCN(CCCC)CCNC(=O)CSCc1ccc(C)cc1	none
Cc1ccc(-c2c(C(=O)N/N=C/c3ccc4c(c3)OCO4)nnn2-c2nonc2N)cc1	SR-BI DiI inh 76, dFosB act-1 45 | dFosB act-2 inactive
COCCN(C(=O)COC(=O)CSc1ccc(Cl)cc1)c1c(N)n(CC(C)C)c(=O)[nH]c1=O	none
Cc1ccc2nc(N(CCN(C)C)C(=O)c3ccc4ccccc4c3)sc2c1	dFosB act-1 26.5 | dFosB act-2 inactive
CCS(=O)(=O)N1CCC2(CC1)OCCN2S(=O)(=O)c1ccc(OC)cc1	none
c1ccc(CCNCCCOc2cccc3ccccc23)cc1	none
Cc1ccc(NC(=O)c2ccc(S(=O)(=O)N3CCCC3)cc2)nc1	none (no result: CAL PDZ FP-2)
CCOc1ccc(-n2c(SCC(=O)Nc3cc(C)on3)nc3c([nH]c4ccccc43)c2=O)cc1	dFosB act-1 41 | dFosB act-2 inactive
Cc1ccc(C)c(CN2C(=O)c3ccccc3S(=O)c3ccc(C(=O)NCCCN4CCCC4)cc32)c1 (stereo not drawn)	dFosB act-1 25 | dFosB act-2 inactive
COc1ccc(C(=O)Nc2ccccc2-c2nnn(CC(=O)Nc3ccc4c(c3)OCCO4)n2)cc1	dFosB act-1 33 | dFosB act-2 inactive
Cn1c(CCNC(=O)c2ccco2)nc2cc(NC(=O)c3ccccc3Cl)ccc21	none
O=C(CN1CCCC1)Nc1ccc(OCc2ccccc2)cc1	none
